The results in this text go back to ChEMBL document CHEMBL2016503, “Design and synthesis of 4-O-methylhonokiol analogs as inhibitors of cyclooxygenase-2 (COX-2) and PGF₁ production” (Bioorg Med Chem, 2012).

As a reminder, the inhibition is the percentage by which the read-out fell short of the control. What is called IC50 is the midpoint of a concentration-inhibition curve.

The target in assay [1] is T1, Prostaglandin G/H synthase 2 (Homo sapiens) (UniProt P35354).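 Note: recombinant enzyme with arachidonic acid substrate, compound preincubated 10 min before substrate, product read by EIA after 2 min.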
T1 sequence (whole entry): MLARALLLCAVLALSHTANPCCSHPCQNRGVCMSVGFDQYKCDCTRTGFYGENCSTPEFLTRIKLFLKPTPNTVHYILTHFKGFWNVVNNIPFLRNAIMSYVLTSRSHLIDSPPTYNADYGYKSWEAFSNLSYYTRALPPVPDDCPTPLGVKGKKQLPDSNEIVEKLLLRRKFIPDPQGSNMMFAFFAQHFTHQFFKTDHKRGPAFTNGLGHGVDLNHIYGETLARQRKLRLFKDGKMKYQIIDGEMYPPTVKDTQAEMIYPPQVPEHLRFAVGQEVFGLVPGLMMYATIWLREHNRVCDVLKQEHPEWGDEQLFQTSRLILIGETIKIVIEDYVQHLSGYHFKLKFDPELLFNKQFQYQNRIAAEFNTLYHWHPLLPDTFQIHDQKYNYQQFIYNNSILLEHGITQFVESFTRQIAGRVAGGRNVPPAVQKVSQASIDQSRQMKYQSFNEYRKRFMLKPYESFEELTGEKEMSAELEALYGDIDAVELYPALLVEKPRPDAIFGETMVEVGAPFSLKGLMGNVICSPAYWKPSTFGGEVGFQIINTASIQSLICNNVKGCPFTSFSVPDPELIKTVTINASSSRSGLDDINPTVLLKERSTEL
The following applies: at 100 nM.

Assay [2] deals with RAW264.7. Put plainly: Inhibition of LPS-induced NO production in mouse RAW264.7 cells after 24 hrs by Griess assay. The assay is classed as functional, cell-based. The following applies: RAW264.7, 24 h. A digest of the protocol: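 RAW264.7 macrophages were grown in DMEM with heat-inactivated 10% FBS, penicillin and streptomycin at 37 °C under 5% CO₂. Cells were stimulated with LPS for 24 h with or without compound. Culture medium was mixed with an equal volume of 0.05% sulfanilamide and 0.05% N-(1-naphthyl)ethylenediamine, and absorbance was read at 540 nm. Nitrite was quantified against a sodium nitrite standard curve.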

Assay [3] has as its system RAW264.7. Kind of assay: Cytotoxicity against mouse RAW264.7 cells assessed as cell viability by propidium iodide staining based FACS-flow cytometry. A digest of the protocol:
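RAW264.7 macrophages were grown in DMEM with heat-inactivated 10% FBS, penicillin and streptomycin at 37 °C under 5% CO₂. Viability was assessed by propidium iodide nuclear staining at 1 µg/ml, followed by flow cytometry. PI-stained cells were counted as dead.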

`C=CCc1ccc(OC)c(-c2ccc(OC)c(CC=C)c2)c1` displayed an inhibition in assay [1] of 46%. Moreover, the IC50 in the assay with RAW264.7 [2] was 40 µM; in the assay on RAW264.7 [3], greater than 100 µM.

Molecule `C=CCc1ccc(O)c(-c2cc(CO)on2)c1` showed an inhibition in assay [1] of 38%. Further, the IC50 was 36 µM with RAW264.7 [2] and greater than 50 µM in the assay on RAW264.7 [3].

In assay [1], `C=CCc1cc(Br)c(O)c(-c2ccc(OC)c(CC=C)c2)c1` returned an inhibition of 52%. The values for the half-inhibitory concentration (IC50) in the assay on RAW264.7 [2] and with RAW264.7 [3] were 28 µM and 33 µM, respectively.

In assay [1], `C=CCc1ccc(O)c(-c2cc(CCC)on2)c1` yielded an inhibition of 39%. Moreover, the 50% inhibitory concentration (IC50) in the assay on RAW264.7 [2] came out at 61 µM; in the assay on RAW264.7 [3] it was 81 µM.

The molecule `C=CCc1ccc(OC(C)=O)c(-c2ccc(OC)c(CC=C)c2)c1` registered an inhibition in assay [1] of 39%. For the same molecule, the IC50 is 24 µM with RAW264.7 [2] and 29 µM in the assay on RAW264.7 [3].

`C=CCc1ccc(O)c(-c2ccc(OC)c(CC=C)c2)c1` [METHYLHONOKIOL]: the inhibition in assay [1] was found to be 57%. The values for the IC50 in the assay on RAW264.7 [2] and with RAW264.7 [3] were 18 µM and 27 µM, respectively.

In assay [1], `C=CCc1ccc(OC(C)C)c(-c2ccc(OC)c(CC=C)c2)c1` gave an inhibition of 23%. For the same molecule, the half-maximal inhibitory concentration (IC50) in the assay on RAW264.7 [2] is 78 µM; with RAW264.7 [3], greater than 100 µM.

Take `C=CCc1ccc(OC(=O)NCc2ccccc2)c(-c2ccc(OC)c(CC=C)c2)c1`: the inhibition in assay [1] turned out to be 65%. Moreover, the IC50 with RAW264.7 [2] and with RAW264.7 [3] was greater than 100 µM in each case.

In assay [1], `CCCc1cc(-c2cc(Br)ccc2O)no1` displayed an inhibition of 35%. In addition, the IC50 with RAW264.7 [2] and with RAW264.7 [3] was 63 µM in each case.

As for `C=CCc1ccc(O)c(-c2ccc(OC)c(CCCO)c2)c1`, the IC50 in the assay on RAW264.7 [2] worked out at 41 µM; with RAW264.7 [3] it was 53 µM.

In turn, `C=CCc1ccc(OCC=C(C)C)c(-c2ccc(OC)c(CC=C)c2)c1` yielded an inhibition in assay [1] of 44%. The IC50 in the assay with RAW264.7 [2] and in the assay with RAW264.7 [3] was greater than 100 µM throughout.

For `CCCc1ccc(O)c(-c2ccc(OC)c(CCC)c2)c1`, the inhibition in assay [1] was 46%. In addition, the half-inhibitory concentration (IC50) is 11 µM with RAW264.7 [2] and 13 µM in the assay on RAW264.7 [3].

Regarding `C=CCNC(=O)Oc1ccc(CC=C)cc1-c1ccc(OC)c(CC=C)c1`, the inhibition in assay [1] came to 48%. For the same molecule, the half-maximal inhibitory concentration (IC50) with RAW264.7 [2] and in the assay with RAW264.7 [3] was greater than 100 µM each time.

On to `C=CCc1ccc(OC(=O)N(C)Cc2ccccc2)c(-c2ccc(OC)c(CC=C)c2)c1`, for which the inhibition in assay [1] was 63%. The IC50 in the assay on RAW264.7 [2] amounted to 33 µM; in the assay with RAW264.7 [3], 44 µM.

For `Cc1ccc(-c2cc(C(F)(F)F)nn2-c2ccc(S(N)(=O)=O)cc2)cc1` [CELECOXIB], the concentration for half-maximal inhibition (IC50) with RAW264.7 [2] came out at 12.1 µM; in the assay with RAW264.7 [3] it was 11.1 µM.

As to `C=CCn1cc(-c2cc(CCC)ccc2O)nn1`, the inhibition in assay [1] was 22%. Moreover, the concentration for half-maximal inhibition (IC50) in the assay with RAW264.7 [2] and in the assay on RAW264.7 [3] was greater than 50 µM in each case.

On to `COc1ccc(-c2cc(CC=C(C)C)ccc2O)cc1CC=C(C)C`, for which the inhibition in assay [1] was 41%. The results for the half-inhibitory concentration (IC50) in the assay with RAW264.7 [2] and in the assay with RAW264.7 [3] were 13 µM and 15 µM, respectively.

Take `CCCc1ccc(O)c(-c2cn(CC3CCC3)nn2)c1`: the inhibition in assay [1] is 33%. Further, the 50% inhibitory concentration (IC50) is 33 µM in the assay on RAW264.7 [2] and greater than 50 µM in the assay with RAW264.7 [3].

The molecule `COc1ccc(-c2cc(CC3CO3)ccc2O)cc1CC1CO1` (configuration not stated) came in with an inhibition in assay [1] of 58%. Further, the IC50 in the assay on RAW264.7 [2] is 24 µM; with RAW264.7 [3], 64 µM.

As for `C=CCc1cc(Cl)c(O)c(-c2ccc(OC)c(CC=C)c2)c1`, the half-inhibitory concentration (IC50) with RAW264.7 [2] was 40 µM; in the assay on RAW264.7 [3], 81 µM.
